Laboratory results as given in ChEMBL document CHEMBL1156171, “N-aryltriazole ribonucleosides with potent antiproliferative activity against drug-resistant pancreatic cancer” (2010).
Active and inactive are the calls of the source. No cut-off for these calls is given here.

Legend:
MIA PaCa-2 [1] = experiment: Antiproliferative activity against human MIAPaCa2 cells assessed as cell viability after 48 hrs by MTT assay; format: functional, cell-based
Method in brief: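 MiaPaCa-2 cells in DMEM + 10% FBS, plated at 15,000 cells/well and attached overnight. Medium then replaced with fresh medium holding compound over a dose range; 37 °C, 5% CO2, 48 h. Viable cells determined by MTT colorimetric assay relative to untreated control.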

PC-3 = experiment: Antiproliferative activity against human PC3 cells assessed as cell viability at 50 uM after 48 hrs by MTT assay; format: functional; settings: PC-3, 48 h, read-out: Activity
Method in brief: (§1)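 Cells exposed to 50 µM compound (fresh medium) for 48 h at 37 °C, 5% CO2; untreated control. Viable cells counted by MTT colorimetric assay. Documented for MiaPaCa-2: DMEM + 10% FBS, 15,000 cells/well, overnight attachment before treatment.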

MIA PaCa-2 [2] = experiment: Antiproliferative activity against human MIAPaCa2 cells assessed as cell viability at 50 uM after 48 hrs by MTT assay; format: functional; settings: MIA PaCa-2, 48 h, read-out: Activity; method in brief: as §1
MIA PaCa-2 [3] = experiment: Induction of apoptosis in human MIAPaCa2 cells assessed as increase in caspase 3/7 activation at 50 uM after 24 hrs by luminescence assay; format: functional, cell-based
Method in brief: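 MiaPaCa-2 cells plated at 15,000 cells/well and treated 24 h later with 50 µM compound for 24 h. Caspase-Glo 3/7 reagent added; DEVD-containing luminogenic substrate cleavage read as luminescence after 1 h at room temperature. Untreated cells as control.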

Capan-2 = experiment: Antiproliferative activity against human Capan2 cells assessed as cell viability at 50 uM after 48 hrs by MTT assay; format: functional; settings: Capan-2, 48 h, read-out: Activity; method in brief: as §1
MIA PaCa-2 [4] = experiment: Induction of apoptosis in human MIAPaCa2 cells assessed as increase in sub-G1/G0 cell fraction at 50 uM after 48 hrs using propidium iodide staining by FACS analysis; format: functional, cell-based
Method in brief: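 MiaPaCa-2 cells plated at 10^6 per dish, grown overnight, then given fresh medium with 50 µM compound for 48 h; untreated negative control. Cells trypsinized, PBS-washed, fixed overnight in cold 70% ethanol at 4 °C, RNase-treated, propidium iodide stained, and sub-G1/G0 fraction read by flow cytometry. Triplicate samples.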

Compound	Activity (MIA PaCa-2 [1])	viability at 50 µM (PC-3) [%]	viability at 50 µM (MIA PaCa-2 [2]) [%]	Activity (MIA PaCa-2 [3])	viability at 50 µM (Capan-2) [%]	Activity (MIA PaCa-2 [4])
COC(=O)c1nc(Nc2ccc(Cl)cc2)nn1[C@@H]1O[C@H](COC(C)=O)[C@@H](OC(C)=O)[C@H]1OC(C)=O	Dose-dependent effect	60.2	43.8	Active	59.6	Active
NC(=O)c1nc(Nc2cccc(Cl)c2)nn1[C@@H]1O[C@H](CO)[C@@H](O)[C@H]1O	–	77.4	88.7	–	66.2	–
COC(=O)c1nc(Nc2ccc(C(F)(F)F)cc2)nn1[C@@H]1O[C@H](COC(C)=O)[C@@H](OC(C)=O)[C@H]1OC(C)=O	–	88.4	98.6	–	64.4	–
CC(=O)O[C@H]1C(=O)[C@@]2(C)[C@H]([C@H](OC(=O)c3ccccc3)[C@]3(O)C[C@H](OC(=O)[C@H](O)[C@@H](NC(=O)c4ccccc4)c4ccccc4)C(C)=C1C3(C)C)[C@]1(OC(C)=O)CO[C@@H]1C[C@@H]2O [PACLITAXEL]	–	41.3	–	–	–	–
COc1ccc(Nc2nc(C(N)=O)n([C@@H]3O[C@H](CO)[C@@H](O)[C@H]3O)n2)cc1	–	102	126	–	126	–
COC(=O)c1nc(Nc2ccccc2)nn1[C@@H]1O[C@H](COC(C)=O)[C@@H](OC(C)=O)[C@H]1OC(C)=O	–	91	138	–	96.2	–
CCCc1ccc(Nc2nc(C(N)=O)n([C@@H]3O[C@H](CO)[C@@H](O)[C@H]3O)n2)cc1	–	90.3	103	–	71.5	–
COC(=O)c1nc(Nc2ccc(SC)cc2)nn1[C@@H]1O[C@H](COC(C)=O)[C@@H](OC(C)=O)[C@H]1OC(C)=O	–	106	85.4	–	88.1	–
CCc1ccc(Nc2nc(C(N)=O)n([C@@H]3O[C@H](CO)[C@@H](O)[C@H]3O)n2)cc1	–	91.4	99.8	–	66	–
NC(=O)c1nc(Nc2ccc(F)cc2)nn1[C@@H]1O[C@H](CO)[C@@H](O)[C@H]1O	–	67	68.1	–	62.9	–
COC(=O)c1nc(Nc2cccc(C)c2)nn1[C@@H]1O[C@H](COC(C)=O)[C@@H](OC(C)=O)[C@H]1OC(C)=O	–	94.2	99.9	–	84.9	–
Nc1ccn([C@@H]2O[C@H](CO)[C@@H](O)C2(F)F)c(=O)n1 [GEMCITABINE]	–	–	70.4	–	32.7	–
CSc1ccc(Nc2nc(C(N)=O)n([C@@H]3O[C@H](CO)[C@@H](O)[C@H]3O)n2)cc1	–	92.1	98.6	–	71.1	–
COC(=O)c1nc(Nc2ccc(C)cc2)nn1[C@@H]1O[C@H](COC(C)=O)[C@@H](OC(C)=O)[C@H]1OC(C)=O	Dose-dependent effect	68.6	58.6	Active	47.1	Active
COC(=O)c1nc(Nc2cccc(Cl)c2)nn1[C@@H]1O[C@H](COC(C)=O)[C@@H](OC(C)=O)[C@H]1OC(C)=O	–	69.8	72.4	–	65.8	–
CCc1ccc(Nc2nc(C(=O)OC)n([C@@H]3O[C@H](COC(C)=O)[C@@H](OC(C)=O)[C@H]3OC(C)=O)n2)cc1	–	96.1	99	–	90	–
NC(=O)c1nc(Nc2ccc(Cl)cc2)nn1[C@@H]1O[C@H](CO)[C@@H](O)[C@H]1O	–	70.2	95.9	–	72.8	–
NC(=O)c1nc(Nc2ccc(C(F)(F)F)cc2)nn1[C@@H]1O[C@H](CO)[C@@H](O)[C@H]1O	–	89.4	100	–	122	–
COC(=O)c1nc(Nc2ccc(F)cc2)nn1[C@@H]1O[C@H](COC(C)=O)[C@@H](OC(C)=O)[C@H]1OC(C)=O	–	84.7	80.2	–	79.8	–
Cc1ccc(Nc2nc(C(N)=O)n([C@@H]3O[C@H](CO)[C@@H](O)[C@H]3O)n2)cc1	–	108	85.6	–	63.9	–
CCCc1ccc(Nc2nc(C(=O)OC)n([C@@H]3O[C@H](COC(C)=O)[C@@H](OC(C)=O)[C@H]3OC(C)=O)n2)cc1	–	90.2	103	–	95.9	–
Cc1cccc(Nc2nc(C(N)=O)n([C@@H]3O[C@H](CO)[C@@H](O)[C@H]3O)n2)c1	–	96.2	100	–	76.3	–
COC(=O)c1nc(Nc2ccc(OC)cc2)nn1[C@@H]1O[C@H](COC(C)=O)[C@@H](OC(C)=O)[C@H]1OC(C)=O	–	85.6	96.4	–	72	–
NC(=O)c1nc(Nc2ccccc2)nn1[C@@H]1O[C@H](CO)[C@@H](O)[C@H]1O	–	73.9	68	–	46.6	–
